Test results published in ChEMBL document CHEMBL5316310, “Discovery of MK-8189, a Highly Potent and Selective PDE10A Inhibitor for the Treatment of Schizophrenia” (J Med Chem, 2023).
In brackets after ≈: the same amount, converted by molar mass. Each block holds one compound with its values, some of them ahead of it. Activity calls are given as the source filed them. The rule behind the calls is not given here.

What was measured:
[1] = Aqueous solubility of the compound at pH 7; format: physicochemical; conditions: buffer
[2] = Selectivity ratio of Ki for N-terminal GST-tagged human recombinant PDE11A4 (1 to 943 residues) expressed in baculovirus-infected Sf9 cells to Ki for human PDE10A2 transfected in human AD293 cells cytosolic fraction
[3] = Selectivity ratio of Ki for Rhesus monkey PDE2A3 transfected in AD293 cells cytosolic fraction to Ki for human PDE10A2 transfected in human AD293 cells cytosolic fraction; format: cell-based
[4] = Selectivity ratio of Ki for N-terminal GST-tagged human recombinant PDE5A1 (1 to 875 residues) expressed in baculovirus-infected Sf9 cells to Ki for human PDE10A2 transfected in human AD293 cells cytosolic fraction
[5] = Selectivity ratio of Ki for N-terminal GST-tagged full length human recombinant PDE8A1 expressed in baculovirus-infected Sf9 cells to Ki for human PDE10A2 transfected in human AD293 cells cytosolic fraction
[6] = Selectivity ratio of Ki for N-terminal GST-tagged and C-terminal His-tagged human recombinant PDE7A (122 to 456 residues) expressed in baculovirus-infected Sf9 cells to Ki for human PDE10A2 transfected in human AD293 cells cytosolic fraction
[7] = Selectivity ratio of Ki for N-terminal His-GST-tagged human recombinant PDE3A(669 to 1141 residues) expressed in baculovirus-infected Sf9 cells to Ki for human PDE10A2 transfected in human AD293 cells cytosolic fraction
[8] = target: ATP-dependent translocase ABCB1 (Rattus norvegicus, UniProt P43245); assay: (§1) Substrate activity at rat P-gp assessed as efflux ratio; format: ADME
[9] = target: cAMP and cAMP-inhibited cGMP 3',5'-cyclic phosphodiesterase 10A (Homo sapiens, UniProt Q9Y233); assay: Inhibition of human PDE10A2 transfected in human AD293 cells cytosolic fraction using cAMP as substrate by fluorescence polarization assay; format: subcellular, Cytosol
[10] = Selectivity ratio of Ki for N-terminal GST-tagged full length human recombinant PDE9A2 expressed in baculovirus-infected Sf9 cells to Ki for human PDE10A2 transfected in human AD293 cells cytosolic fraction
[11] = Selectivity ratio of Ki for N-terminal GST-tagged human recombinant PDE4A1A (1 to 647 residues) expressed in baculovirus-infected Sf9 cells to Ki for human PDE10A2 transfected in human AD293 cells cytosolic fraction
[12] = Selectivity ratio of Ki for N-terminal GST-tagged human recombinant PDE1A expressed in baculovirus-infected Sf9 cells to Ki for human PDE10A2 transfected in human AD293 cells cytosolic fraction
P-gp (ABCB1) = P-gp (ABCB1) (Rattus norvegicus, UniProt P43245); assay: as §1; format: ADME
[13] = Unbound plasma clearance in rat; format: ADME; conditions: in vivo
In short: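 Rat unbound clearance (CLu) was calculated by dividing the measured rat plasma clearance by the rat plasma free fraction.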

[14] = target: Voltage-gated inwardly rectifying potassium channel KCNH2 (Homo sapiens, UniProt Q12809); assay: Displacement of MK499 from hERG; format: toxicity
Rattus norvegicus = assay: Cognitive-enhancing activity in rat assessed as improvement in novel object recognition at 0.56 mg/kg, po measured after 1 hr by novel object recognition test; format: functional, organism-based
In short: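 Novel object recognition in rats: oral dosing, then discrimination of a novel object from one seen 48 h earlier. Doses 0.08–0.25 mg/kg; donepezil 0.56 mg/kg as positive control. Groups compared with vehicle (p < 0.05). Plasma for exposure taken 1 h post dose, n = 4/group.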

cAMP and cAMP-inhibited cGMP 3',5'-cyclic phosphodiesterase 10A, sequence (Q9Y233 whole entry): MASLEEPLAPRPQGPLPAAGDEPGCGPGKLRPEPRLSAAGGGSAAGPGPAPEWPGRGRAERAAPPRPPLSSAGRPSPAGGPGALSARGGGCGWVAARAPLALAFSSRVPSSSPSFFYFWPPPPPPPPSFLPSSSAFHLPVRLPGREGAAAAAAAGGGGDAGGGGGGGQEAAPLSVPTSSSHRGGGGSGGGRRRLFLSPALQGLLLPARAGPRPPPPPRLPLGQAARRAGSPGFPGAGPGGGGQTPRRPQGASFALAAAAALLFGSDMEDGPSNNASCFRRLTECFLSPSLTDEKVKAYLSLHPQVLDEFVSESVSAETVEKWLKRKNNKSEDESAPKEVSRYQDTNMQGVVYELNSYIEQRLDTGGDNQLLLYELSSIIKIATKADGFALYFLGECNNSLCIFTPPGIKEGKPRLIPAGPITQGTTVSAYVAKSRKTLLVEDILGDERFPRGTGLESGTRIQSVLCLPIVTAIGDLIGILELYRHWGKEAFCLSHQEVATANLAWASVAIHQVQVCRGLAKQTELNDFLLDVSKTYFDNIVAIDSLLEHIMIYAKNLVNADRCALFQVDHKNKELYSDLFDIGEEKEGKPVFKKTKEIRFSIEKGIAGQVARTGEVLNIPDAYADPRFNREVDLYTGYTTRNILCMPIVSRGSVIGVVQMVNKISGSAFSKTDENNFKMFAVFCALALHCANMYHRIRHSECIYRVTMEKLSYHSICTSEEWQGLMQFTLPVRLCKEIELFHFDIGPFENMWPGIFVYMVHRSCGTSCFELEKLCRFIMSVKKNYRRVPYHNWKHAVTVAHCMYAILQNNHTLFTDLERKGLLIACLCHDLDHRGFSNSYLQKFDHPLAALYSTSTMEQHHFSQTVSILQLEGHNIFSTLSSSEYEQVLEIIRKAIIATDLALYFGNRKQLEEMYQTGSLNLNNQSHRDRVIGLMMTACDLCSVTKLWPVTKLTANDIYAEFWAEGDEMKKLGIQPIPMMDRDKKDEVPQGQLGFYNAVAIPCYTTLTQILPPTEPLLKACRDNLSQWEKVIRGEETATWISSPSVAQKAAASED
P-gp (ABCB1), sequence (P43245 whole entry): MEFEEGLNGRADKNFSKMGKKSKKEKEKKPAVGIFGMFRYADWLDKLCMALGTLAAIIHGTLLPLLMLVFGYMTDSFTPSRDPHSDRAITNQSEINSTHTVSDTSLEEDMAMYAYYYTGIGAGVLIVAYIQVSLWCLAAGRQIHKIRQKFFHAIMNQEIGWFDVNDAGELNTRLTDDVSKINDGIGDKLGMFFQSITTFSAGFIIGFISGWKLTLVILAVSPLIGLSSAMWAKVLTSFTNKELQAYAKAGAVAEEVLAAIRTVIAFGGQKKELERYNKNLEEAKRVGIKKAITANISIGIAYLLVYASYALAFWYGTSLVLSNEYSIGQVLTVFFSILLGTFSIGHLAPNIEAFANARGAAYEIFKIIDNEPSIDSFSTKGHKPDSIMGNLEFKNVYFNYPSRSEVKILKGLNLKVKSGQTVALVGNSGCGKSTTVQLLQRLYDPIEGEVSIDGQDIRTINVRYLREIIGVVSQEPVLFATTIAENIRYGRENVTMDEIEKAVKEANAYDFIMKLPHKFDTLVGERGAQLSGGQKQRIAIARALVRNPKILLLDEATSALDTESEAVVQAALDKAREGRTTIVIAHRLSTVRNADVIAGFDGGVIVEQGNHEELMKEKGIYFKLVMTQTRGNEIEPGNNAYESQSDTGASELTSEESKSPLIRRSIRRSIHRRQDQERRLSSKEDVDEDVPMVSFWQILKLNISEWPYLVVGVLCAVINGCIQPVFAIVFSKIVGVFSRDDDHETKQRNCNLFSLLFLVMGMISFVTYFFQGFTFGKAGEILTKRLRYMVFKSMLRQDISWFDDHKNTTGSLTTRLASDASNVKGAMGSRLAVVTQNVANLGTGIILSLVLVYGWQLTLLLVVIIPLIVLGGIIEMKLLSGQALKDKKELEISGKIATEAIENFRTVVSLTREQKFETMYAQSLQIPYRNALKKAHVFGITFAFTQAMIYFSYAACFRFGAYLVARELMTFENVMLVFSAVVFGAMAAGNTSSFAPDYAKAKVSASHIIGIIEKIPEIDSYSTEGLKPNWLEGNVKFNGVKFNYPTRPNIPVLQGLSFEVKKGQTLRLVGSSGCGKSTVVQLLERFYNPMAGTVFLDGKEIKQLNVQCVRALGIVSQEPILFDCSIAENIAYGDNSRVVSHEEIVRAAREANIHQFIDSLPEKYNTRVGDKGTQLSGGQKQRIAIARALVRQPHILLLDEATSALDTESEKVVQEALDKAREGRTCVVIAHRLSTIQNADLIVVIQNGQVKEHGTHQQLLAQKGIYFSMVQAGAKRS
ATP-dependent translocase ABCB1, sequence (P43245 whole entry): as above
Voltage-gated inwardly rectifying potassium channel KCNH2, sequence (Q12809 whole entry): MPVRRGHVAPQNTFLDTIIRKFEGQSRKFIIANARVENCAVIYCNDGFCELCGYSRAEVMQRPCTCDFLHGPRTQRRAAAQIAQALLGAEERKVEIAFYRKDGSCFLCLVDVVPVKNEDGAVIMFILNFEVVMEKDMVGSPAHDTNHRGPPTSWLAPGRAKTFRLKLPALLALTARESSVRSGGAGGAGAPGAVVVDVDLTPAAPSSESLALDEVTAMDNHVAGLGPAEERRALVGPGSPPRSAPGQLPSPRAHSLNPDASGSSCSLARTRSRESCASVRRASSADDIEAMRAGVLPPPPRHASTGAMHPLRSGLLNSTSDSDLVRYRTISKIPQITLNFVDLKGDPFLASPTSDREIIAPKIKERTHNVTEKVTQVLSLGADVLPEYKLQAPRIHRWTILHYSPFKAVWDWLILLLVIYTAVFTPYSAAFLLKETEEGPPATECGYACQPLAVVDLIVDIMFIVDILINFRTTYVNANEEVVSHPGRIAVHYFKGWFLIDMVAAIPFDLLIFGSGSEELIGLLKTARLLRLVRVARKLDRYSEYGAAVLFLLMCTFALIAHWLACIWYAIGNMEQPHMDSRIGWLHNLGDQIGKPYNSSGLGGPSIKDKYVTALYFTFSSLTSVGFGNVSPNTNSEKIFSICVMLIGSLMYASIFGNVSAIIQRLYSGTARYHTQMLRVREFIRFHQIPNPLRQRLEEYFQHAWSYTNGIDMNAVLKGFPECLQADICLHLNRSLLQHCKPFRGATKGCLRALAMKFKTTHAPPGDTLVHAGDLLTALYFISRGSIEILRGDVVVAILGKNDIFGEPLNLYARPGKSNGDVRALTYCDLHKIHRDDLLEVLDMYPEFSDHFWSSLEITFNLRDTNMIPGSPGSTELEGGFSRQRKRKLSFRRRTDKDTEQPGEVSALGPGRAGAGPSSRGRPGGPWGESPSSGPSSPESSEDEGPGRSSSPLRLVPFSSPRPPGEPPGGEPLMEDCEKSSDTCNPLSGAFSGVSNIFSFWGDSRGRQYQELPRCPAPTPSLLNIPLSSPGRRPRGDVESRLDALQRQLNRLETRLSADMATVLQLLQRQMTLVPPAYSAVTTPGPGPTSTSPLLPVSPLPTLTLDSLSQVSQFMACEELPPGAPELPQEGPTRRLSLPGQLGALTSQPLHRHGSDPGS

Compound: Cn1cc(CNc2cc(OC[C@H]3C[C@@H]3c3ccccn3)nc3ccccc23)cn1
solubility [1]: 19 µM (≈ 7.32 µg/mL) | Ratio Ki [2]: > 5000 | Ratio Ki [3]: > 5000 | Ratio Ki [4]: > 5000 | Ratio Ki [5]: > 5000 | Ratio Ki [6]: > 5000 | Ratio Ki [7]: > 5000 | efflux ratio (P-gp (ABCB1)): 0.5 | Ki [9]: 0.49 nM | Ratio Ki [10]: > 5000 | Ratio Ki [11]: > 5000 | Ratio Ki [12]: > 5000

Compound: Cc1c(NCc2cnn(C)c2)cc(OC[C@H]2C[C@@H]2c2ccccn2)nc1Cl
solubility [1]: 86 µM (≈ 33 µg/mL) | Ratio Ki [2]: > 30000 | Ratio Ki [3]: > 30000 | Ratio Ki [4]: > 30000 | Ratio Ki [5]: > 30000 | Ratio Ki [6]: > 30000 | Ratio Ki [7]: > 30000 | efflux ratio (P-gp (ABCB1)): 0.6 | Ki [9]: 0.047 nM | Ratio Ki [10]: > 30000 | Ratio Ki [11]: > 30000 | Ratio Ki [12]: > 30000

Compound: Cc1c(Cl)cc(OC[C@H]2C[C@@H]2c2ccccn2)nc1NCc1cnn(C)c1
Ki [9]: 3.2 nM

Compound: Cn1cc(CNc2cc(OC[C@H]3C[C@@H]3c3ccccn3)nc3cccnc23)cn1
solubility [1]: 81 µM (≈ 31.3 µg/mL) | Ratio Ki [2]: > 2000 | Ratio Ki [3]: > 2000 | Ratio Ki [4]: > 2000 | Ratio Ki [5]: > 2000 | Ratio Ki [6]: > 2000 | Ratio Ki [7]: > 2000 | efflux ratio (P-gp (ABCB1)): 0.7 | Ki [9]: 0.87 nM | Ratio Ki [10]: > 2000 | Ratio Ki [11]: > 2000 | Ratio Ki [12]: > 2000

Compound: Cc1nnc(CNc2cc(OC[C@H]3C[C@@H]3c3ccccn3)nc3cccnc23)s1
Ratio Ki [2]: > 3600 | Ratio Ki [3]: > 3600 | IC50 [14]: 25000 nM | Ratio Ki [4]: > 3600 | Ratio Ki [5]: > 3600 | Ratio Ki [6]: > 3600 | Ratio Ki [7]: > 3600 | Ki [9]: 0.11 nM | Ratio Ki [10]: > 3600 | Ratio Ki [11]: > 3600 | Ratio Ki [12]: > 3600

Compound: Cc1nc(NCc2nnc(C)s2)cc(OC[C@H]2C[C@@H]2c2ccccn2)n1
Ratio Ki [2]: > 45000 | Ratio Ki [3]: > 45000 | Ratio Ki [4]: > 45000 | Ratio Ki [5]: > 45000 | Ratio Ki [6]: > 45000 | Ratio Ki [7]: > 45000 | Ki [9]: 0.33 nM | Ratio Ki [10]: > 45000 | Ratio Ki [11]: > 45000 | Ratio Ki [12]: > 45000 | CL free [13]: 11.1 L/h/kg

Compound: COc1cc2c(cc1OC)C(=O)C(CC1CCN(Cc3ccccc3)CC1)C2 (centres undefined)
Activity (Rattus norvegicus): Active

Further lines, with some results ahead:

solubility [1]: 22 µM (≈ 8.5 µg/mL) | Ratio [8]: 24 | Ki [9]: 0.12 nM
Compound: Cn1cc(CNc2cc(OC[C@H]3C[C@@H]3c3ccccn3)nc3ccncc23)cn1
Ratio Ki [2]: > 20000 | Ratio Ki [3]: > 20000 | Ratio Ki [4]: > 20000 | Ratio Ki [5]: > 20000 | Ratio Ki [6]: > 20000 | Ratio Ki [7]: > 20000 | Ratio Ki [10]: > 20000 | Ratio Ki [11]: > 20000 | Ratio Ki [12]: > 20000

Ki [9]: 0.038 nM | CL free [13]: 31.8 L/h/kg
Compound: COc1ccc([C@H]2C[C@@H]2COc2cc(NCc3nnc(C)s3)nc(C)n2)nc1
Ratio Ki [2]: > 225000 | Ratio Ki [3]: > 225000 | Ratio Ki [4]: > 225000 | Ratio Ki [5]: > 225000 | Ratio Ki [6]: > 225000 | Ratio Ki [7]: > 225000 | Ratio Ki [10]: > 225000 | Ratio Ki [11]: > 225000 | Ratio Ki [12]: > 225000

CL free [13]: 720 L/h/kg
Compound: Cc1nc(C)c(CNc2nc(OCCCc3ccc4ccccc4n3)nc(Cl)c2C)s1
Ratio Ki [2]: > 5000 | Ratio Ki [3]: > 5000 | Ratio Ki [4]: > 5000 | Ratio Ki [5]: > 5000 | Ratio Ki [6]: > 5000 | Ratio Ki [7]: > 5000 | Ratio Ki [10]: > 5000 | Ratio Ki [11]: > 5000 | Ratio Ki [12]: > 5000

solubility [1]: 149 µM (≈ 57.6 µg/mL) | Ratio [8]: 6.3 | Ki [9]: 0.13 nM
Compound: Cn1cc(CNc2cc(OC[C@H]3C[C@@H]3c3ccccn3)nc3cnccc23)cn1
Ratio Ki [2]: > 7000 | Ratio Ki [3]: > 7000 | Ratio Ki [4]: > 7000 | Ratio Ki [5]: > 7000 | Ratio Ki [6]: > 7000 | Ratio Ki [7]: > 7000 | Ratio Ki [10]: > 7000 | Ratio Ki [11]: > 7000 | Ratio Ki [12]: > 7000

Ki [9]: 0.054 nM | CL free [13]: 424.8 L/h/kg
Compound: COc1ccc([C@H]2C[C@@H]2COc2cc(NCc3cnn(C)c3)nc(C)n2)nc1
Ratio Ki [2]: > 490000 | Ratio Ki [3]: > 490000 | Ratio Ki [4]: > 490000 | Ratio Ki [5]: > 490000 | Ratio Ki [6]: > 490000 | Ratio Ki [7]: > 490000 | Ratio Ki [10]: > 490000 | Ratio Ki [11]: > 490000 | Ratio Ki [12]: > 490000

efflux ratio (P-gp (ABCB1)): 2 | CL free [13]: 174 L/h/kg
Compound: Cc1c(Cl)nc(OC[C@H]2C[C@@H]2c2ccccn2)nc1NCc1cnn(C)c1
Ratio Ki [2]: > 2500 | Ratio Ki [3]: > 2500 | Ratio Ki [4]: > 2500 | Ratio Ki [5]: > 2500 | Ratio Ki [6]: > 2500 | Ratio Ki [7]: > 2500 | Ratio Ki [10]: > 2500 | Ratio Ki [11]: > 2500 | Ratio Ki [12]: > 2500

Ki [9]: 0.6 nM
Compound: Cc1nc(NCc2cnn(C)c2)cc(OC[C@H]2C[C@@H]2c2ccccn2)n1
Ratio Ki [2]: > 67000 | Ratio Ki [3]: > 67000 | Ratio Ki [4]: > 67000 | Ratio Ki [5]: > 67000 | Ratio Ki [6]: > 67000 | Ratio Ki [7]: > 67000 | Ratio Ki [10]: > 67000 | Ratio Ki [11]: > 67000 | Ratio Ki [12]: > 67000

efflux ratio (P-gp (ABCB1)): 0.7
Compound: Cn1cc(CNc2cc(OC[C@H]3C[C@@H]3c3ccccn3)nc3ccnn23)cn1
Ratio Ki [2]: > 5800 | Ratio Ki [3]: > 5800 | Ratio Ki [4]: > 5800 | Ratio Ki [5]: > 5800 | Ratio Ki [6]: > 5800 | Ratio Ki [7]: > 5800 | Ratio Ki [10]: > 5800 | Ratio Ki [11]: > 5800 | Ratio Ki [12]: > 5800

Ki [9]: 0.061 nM | CL free [13]: 284.4 L/h/kg
Compound: Cc1ccc([C@H]2C[C@@H]2COc2cc(NCc3cnn(C)c3)nc(C)n2)nc1
Ratio Ki [2]: > 425000 | Ratio Ki [3]: > 425000 | Ratio Ki [4]: > 425000 | Ratio Ki [5]: > 425000 | Ratio Ki [6]: > 425000 | Ratio Ki [7]: > 425000 | Ratio Ki [10]: > 425000 | Ratio Ki [11]: > 425000 | Ratio Ki [12]: > 425000

Ki [9]: 8.6 nM
Compound: Cn1cc(CNc2cc(OC[C@H]3C[C@@H]3c3ccccn3)nc3ncccc23)cn1
